Experimental data: ChEMBL document CHEMBL3351730, “New N-aryl-N'-(3-(substituted)phenyl)-N'-methylguanidines as leads to potential PET radioligands for imaging the open NMDA receptor” (Bioorg Med Chem Lett, 2015)

What was measured:
[1] = molecular target: Glutamate NMDA receptor (Rattus norvegicus) (UniProt P35439+Q00959+Q00960+Q00961+Q62645+Q8VHN2+Q9R1M7); test: Displacement of [3H]TCP from rat brain NMDA receptor at 1 uM
In short: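 Rat brain membrane suspensions; competition for the PCP site of the NMDA receptor with [3H]TCP as radioligand. Test ligand at 1.0 μM, read-out as percent inhibition of [3H]TCP binding. Values are the mean of two experiments.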

[2] = molecular target: Glutamate NMDA receptor; test: Displacement of [3H]TCP from rat brain NMDA receptor
In short: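 Rat brain membrane suspensions, PCP site of NMDA receptor; [3H]TCP as radioligand. Ligands first screened at 1.0 μM for inhibition of [3H]TCP binding. Ki determined, also with [3H]TCP, usually when inhibition at 1.0 μM reached 80% or more. Values are the mean from two experiments.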

CN(C(=N)Nc1cccc2ccccc12)c1cccc(Br)c1 showed an inhibition [1] of 104% and a Ki [2] of 0.0537 µM.

Work on Cc1cc(N(C)C(=N)Nc2cccc3ccccc23)ccc1F yielded an inhibition [1] of 46.5%.

In the case of CN(C(=N)Nc1cccc2ccccc12)c1ccc(F)c([N+](=O)[O-])c1, the inhibition [1] is reported as 0.7%.

CN(C(=N)Nc1cccc2ccccc12)c1ccc2ccccc2c1 gave an inhibition [1] of 55%.

CN(C(=N)Nc1cccc2ccccc12)c1cccc(C(F)(F)F)c1 showed an inhibition [1] of 107% and a Ki [2] of 0.0183 µM.

With CN(C(=N)Nc1cccc2ccccc12)c1cccc(OC(F)F)c1 the inhibition [1] was 66.4%.

With CSc1cccc(N(C)C(=N)Nc2ccc(Cl)c3ncccc23)c1 the inhibition [1] was 8.6%.

For CN(C(=N)Nc1cccc2ccccc12)c1cccc(I)c1, the inhibition [1] was 106% and the Ki [2] was 0.0319 µM.

In the case of CN(C(=N)Nc1cccc2ccccc12)c1cccc(CO)c1, the inhibition [1] is reported as 20%.

Work on CN(C(=N)Nc1cccc2ccccc12)c1cc(F)cc(Cl)c1 yielded an inhibition [1] of 86.8% and a Ki [2] of 0.0784 µM.

In the case of CN(C(=N)Nc1cccc2ccccc12)c1ccc(F)c(Cl)c1, the inhibition [1] is reported as 65.8%.

In the case of CN(C(=N)Nc1cccc2ccccc12)c1cccc(F)c1, the inhibition [1] is reported as 36.9%.

Compound CN(C(=N)Nc1cccc2ccccc12)c1cccc(C#N)c1 has an inhibition [1] of 62.9%.

CN(C(=N)Nc1cccc2ccccc12)c1cccc(OC(F)(F)F)c1 gave an inhibition [1] of 79.2%.

Work on CN(C(=N)Nc1cccc2ccccc12)c1cccc(SCCF)c1 yielded an inhibition [1] of 76.7%.

CSc1cccc(N(C)C(=N)Nc2cccc3c(Cl)nccc23)c1 gave an inhibition [1] of 91.7% and a Ki [2] of 0.54 µM.

With CSc1cccc(N(C)C(=N)Nc2ccc(Br)cc2Br)c1 the inhibition [1] was 69.7%.

Compound CN(C(=N)Nc1cccc2ccccc12)c1cccc(Cc2ccccc2)c1 has an inhibition [1] of 16.2%.

For CSc1cccc(N(C)C(=N)Nc2cncc3ccccc23)c1, the inhibition [1] was 80.7% and the Ki [2] was > 1 µM.

CN(C(=N)Nc1cccc2ccccc12)c1cccc(Cl)c1 gave an inhibition [1] of 69.2%.

C=Cc1cccc(N(C)C(=N)Nc2cccc3ccccc23)c1 was tested, and the inhibition [1] was 73.9%.

With CSc1cccc(N(C)C(=N)Nc2cccc3cnccc23)c1 the inhibition [1] was 91.2% and the Ki [2] was 0.11 µM.

Work on CN(C(=N)Nc1cccc2ccccc12)c1ccc(F)c(C#N)c1 yielded an inhibition [1] of 62.1%.

CSc1cccc(N(C)C(=N)Nc2ccc(Br)c3ccncc23)c1 gave an inhibition [1] of 14.4%.

Work on CN(C(=N)Nc1cccc2ccccc12)c1ccc(F)c(Br)c1 yielded an inhibition [1] of 56.5%.

Work on CN(C(=N)Nc1cccc2ccccc12)c1cccc(Oc2ccccc2)c1 yielded an inhibition [1] of 30%.

Work on CN(C(=N)Nc1cccc2ccccc12)c1c(F)ccc(Cl)c1F yielded an inhibition [1] of 37.6%.

For CSc1cccc(N(C)C(=N)Nc2cccc3ccccc23)c1, the inhibition [1] was 93.1% and the Ki [2] was 0.0398 µM.

With CN(C(=N)Nc1cccc2ccccc12)c1cccc(Cl)c1F the inhibition [1] was 84%.

CSc1cccc(N(C)C(=N)Nc2cnccc2Br)c1 gave an inhibition [1] of 23.7%.

For CN(C(=N)Nc1cccc2ccccc12)c1cccc(OCc2ccccc2)c1, the inhibition [1] was -2.5%.

COc1cc(F)cc(N(C)C(=N)Nc2cccc3ccccc23)c1 gave an inhibition [1] of 32.9%.

For CN(C(=N)Nc1cccc2ccccc12)c1cccc(SC(F)(F)F)c1, the inhibition [1] was 80% and the Ki [2] was 0.447 µM.

C=CSc1cccc(N(C)C(=N)Nc2cccc3ccccc23)c1 was tested, and the inhibition [1] was 88.4%.

Work on CSc1cccc(N(C)C(=N)Nc2nccc3ccccc23)c1 yielded an inhibition [1] of 25.3%.

With CC(=O)c1cccc(N(C)C(=N)Nc2cccc3ccccc23)c1 the inhibition [1] was 82.3% and the Ki [2] was 0.152 µM.

Work on C#Cc1cccc(N(C)C(=N)Nc2cccc3ccccc23)c1 yielded an inhibition [1] of 74.3%.

For CSc1cccc(N(C)C(=N)Nc2ccc3ccccc3c2)c1, the inhibition [1] was 3.4%.

With CN(C(=N)Nc1cccc2ccccc12)c1cc(Br)ccc1F the inhibition [1] was 13.8%.

For CSc1cccc(N(C)C(=N)Nc2cccc3ccncc23)c1, the inhibition [1] was 73.8%.

CSc1cccc(N(C)C(=N)Nc2cccc3cccnc23)c1 gave an inhibition [1] of 72.2%.

Work on CN(C(=N)Nc1cccc2ccccc12)c1cccc(O)c1 yielded an inhibition [1] of 11.9%.

CN(C)c1cccc(N(C)C(=N)Nc2cccc3ccccc23)c1 gave an inhibition [1] of 94.6% and a Ki [2] of 0.0367 µM.
